# Laboratory results reported in PubChem BioAssay.
# Activity calls are given as the source filed them.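 How the source made its calls, unless noted: active means GFP response above 150% of the DMSO level; inconclusive means fewer than 70 events counted for a yeast strain; inactive means the rest.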
# Tests used:
# [1] = hit retest on RPL19A-GFP reporter strain – cell-based, S. cerevisiae, flow cytometry, cherry picks, mother/daughter gates, confirmation (AID 2270;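 active means GFP response below 50% of the DMSO control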); settings: 3 h, at 10 µM, stronger effect = lower value, 100 = same GFP as DMSO wells
# [2] = yeast TOR pathway reporter LAP4-GFP change – cell-based, cherry picks, flow cytometry, mother/daughter gates, confirmation (AID 2271;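 active means GFP response above 150% of the DMSO control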;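 further: ratio of sample to DMSO plate mean so 100% equals DMSO level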); settings: S. cerevisiae LAP4-GFP strain, 3 h, at 10 µM, stronger effect = higher value, 100 means same as DMSO control
# Procedure, shortened: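 System: Alexa 633-stained baker's yeast GFP-fusion strain / Medium: synthetic complete (SC) yeast growth medium / Doses: compound at 10 µM, single point / Times: 3 h treatment at 30 °C with rotation / Detection: HT flow cytometry, GFP fluorescence channel / Benchmarks: DMSO-only negative wells, rapamycin 400 ng/mL positive wells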
# [3] = TOR pathway reporter MEP2-GFP, retest of hits – S. cerevisiae, flow cytometry GFP, cherry picks, confirmation (AID 2272;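 active means GFP response above 150% of the DMSO control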;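 further: ratio of well signal to plate DMSO mean so 100% equals DMSO level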); settings: S. cerevisiae MEP2-GFP strain, 3 h, at 10 µM, stronger effect = higher value
# [4] = yeast AGP1-GFP fluorescence change, single-dose – cell-based, flow cytometry, S. cerevisiae, cherry picks, confirmation (AID 2273);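 further: median GFP channel fluorescence over the whole cell population gate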; settings: S. cerevisiae AGP1-GFP strain, 3 h, at 10 µM
# [5] = TOR pathway CIT2 reporter hit retest – S. cerevisiae, GFP fusion, cherry picks, mother/daughter gates, confirmation (AID 2274); settings: S. cerevisiae CIT2-GFP strain, flow cytometry, 3 h, at 10 µM, stronger effect = higher value
# [6] = measured here: daughter cell gate
# [7] = measured here: mother cell gate
# [8] = measured here: daughter cell gate response
# [9] = measured here: mother cell gate response
Compound,GFP response vs DMSO [1],"GFP response vs DMSO [1, 6]","GFP response vs DMSO [1, 7]",GFP response relative to DMSO [2],"GFP response relative to DMSO [2, 8]","GFP response relative to DMSO [2, 9]",GFP response vs DMSO [3],"GFP response, % of DMSO [4]","GFP response, % of DMSO [5]","GFP response, % of DMSO [5, 6]","GFP response, % of DMSO [5, 7]"
CCN(CC)C(=O)Cn1c(C)c(/C=C/c2cc[n+](C)cc2)c2ccccc21,107% (inactive),106%,106%,108% (inactive),110%,107%,126% (inactive),98.6% (inactive),109% (inactive),110%,105%
COc1ccccc1NC(=O)Cn1nnc(-c2ccccc2NC(=O)c2ccco2)n1,95.9% (inactive),96.1%,96.6%,85.4% (inactive),87.9%,89%,100% (inactive),95.4% (inactive),99.1% (inactive),98.1%,99.8%
CCCC(=O)Nc1ccc(C(=O)/C=C/c2ccc(SC)cc2)cc1,99.5% (inactive),98.1%,99.2%,105% (inactive),103%,105%,102% (inactive),97.2% (inactive),95.2% (inactive),94.8%,93.4%
O=C(OCc1cccc([N+](=O)[O-])c1)c1cnccn1,98.5% (inactive),99.5%,97.1%,102% (inactive),97.5%,105%,103% (inactive),97% (inactive),98.6% (inactive),101%,96%
CC(Oc1ccc(Cl)cc1)C(=O)NNC(=S)NC(=O)c1ccco1 (configuration not stated),99.6% (inactive),97.1%,97.2%,227% (active),112%,205%,128% (inactive),115% (inactive),106% (inactive),88.4%,93.2%
Cc1ccc2c(c1)/C(=C/c1ccc(F)cc1)C(=O)N2,94.5% (inactive),92.2%,92.7%,124% (inactive),110%,123%,108% (inactive),98.4% (inactive),95.8% (inactive),97.6%,94.9%
COc1cccc(-c2nnc(NC(=O)c3ccc(S(=O)(=O)N4CC(C)OC(C)C4)cc3)o2)c1 (configuration not stated),103% (inactive),103%,102%,95.7% (inactive),94.2%,96.2%,109% (inactive),100% (inactive),100% (inactive),97.4%,99.3%
O=C(O)Cc1ccc2ccc3ccccc3c2c1,96.8% (inactive),92.8%,97.8%,106% (inactive),105%,105%,102% (inactive),96.1% (inactive),104% (inactive),99.7%,104%
CCc1cccc(C)c1NC(=O)CC1Oc2ccc(C)cc2NC1=O (configuration not stated),99.3% (inactive),99.5%,100%,90.6% (inactive),91.3%,91.3%,101% (inactive),101% (inactive),98.6% (inactive),97.6%,98.2%
C=CCNC(=S)N/N=C(\C)c1cccc(OC)c1,100% (inactive),102%,101%,98.8% (inactive),99.3%,97.5%,99.5% (inactive),95.2% (inactive),96.4% (inactive),96.4%,93.3%
COc1cc(/C=C2\C(=O)ON=C2c2ccccc2)cc(Br)c1O,92.7% (inactive),95.6%,88.3%,114% (inactive),113%,115%,99.3% (inactive),92.7% (inactive),94.4% (inactive),95.8%,89.3%
CN(O)/C=c1/ccc2c(n1)C(=O)C=CC=2,105% (inactive),108%,100%,192% (active),170%,188%,115% (inactive),93.2% (inactive),167% (active),150%,161%
CCc1oc2ccccc2c1C(=O)CCN1CCCCC1,99.6% (inactive),98.4%,99.6%,102% (inactive),99.1%,103%,101% (inactive),101% (inactive),98.8% (inactive),99.2%,96.8%
Cc1ccc(-c2nnn(CC(=O)N(CC(=O)NC3CCCC3)c3ccc(F)cc3)n2)o1,97.4% (inactive),98.4%,96.8%,97% (inactive),95.9%,96.2%,99% (inactive),104% (inactive),100% (inactive),103%,99.3%
O=[N+]([O-])/C=C/c1cn(Cc2ccc(Cl)cc2)c2ccccc12,105% (inactive),102%,103%,95% (inactive),95.6%,96.2%,100% (inactive),98.3% (inactive),106% (inactive),106%,102%
O=C(O)c1ccccc1C(=O)N1CCN(c2ccccc2)CC1,99.2% (inactive),99.9%,99.7%,96.7% (inactive),96%,96.1%,98.3% (inactive),101% (inactive),103% (inactive),105%,102%
CC(C)Nc1nc(-c2ccccc2)nnc1-c1ccccc1,98.5% (inactive),98.4%,97.7%,107% (inactive),102%,109%,106% (inactive),96.1% (inactive),98.6% (inactive),97.6%,98.2%
